# Source: ChEMBL document CHEMBL5032510, “Identification of Novel Fused Heteroaromatics-Based MALT1 Inhibitors by High-Throughput Screening to Treat B Cell Lymphoma” (J Med Chem, 2021)
# Calls of active or inactive are those of the source. No cut-off for these calls is given here.
# Columns and labels:
# [1] = biological target: T1, Nuclear factor NF-kappa-B complex (Homo sapiens) (UniProt Q00653+P19838+Q04206); experiment: Inhibition of NF-kappaB signalling in human HBL1 cells assessed as reduction in phosphorylation of IkappaB-alpha at 8 uM preincubated for 30 mins followed by proteosome inhibitor MG-132 addition and measured after 2 hrs by Western blot analysis; format: cell-based; details: time 2.5 hrs
# Method in brief: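 HBL1 cells were pretreated with compound (4 and 8 μM) for 30 min, then given 10 μM MG-132 for 2 h. Phospho-IκBα, IκBα and RelB were probed by western blot, with β-actin as loading control. Each lane held 20−75 μg total protein, with chemiluminescent detection.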
# TMD8 [2] = experiment: Induction of apoptosis in human TMD8 cells assessed as viable cells at 2 uM measured after 24 hrs by Annexin V-FITC/ Propidium iodide staining based flow cytometry (reference value: 90.8%); format: functional; details: read-out: Activity
# TMD8 [3] = experiment: Antiproliferative activity against human TMD8 cells assessed as inhibition of cell growth incubated for 72 hrs by Celltiter-Glo luminescent assay; format: functional
# Method in brief: (§1)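 Exponentially growing cells were seeded at 1 × 10⁴ per 100 μL. HBL-1 and TMD8 were kept in RPMI with 10% FBS, 2 mM glutamine and 10 mM HEPES; OCI-LY1 in Iscove's medium with 20% FBS; all at 37 °C and 5% CO2. Cells were exposed to DMSO or 2-fold serial dilutions from 100 μM for 72 h, in triplicate on one plate. CellTiter-Glo luminescence was read after 1 h. Growth inhibition was calculated against control, accounting for initial cell number, and GI50 was fitted.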
# [4] = biological target: T2, Mucosa-associated lymphoid tissue lymphoma translocation protein 1 (Homo sapiens) (UniProt Q9UDY8); experiment: Inhibition of MALT1 in human HBL1 cells assessed as decrease in RelB substrate cleavage at 8 uM preincubated for 30 mins followed by proteosome inhibitor MG-132 addition and measured after 2 hrs by Western blot analysis; format: cell-based; details: time 2.5 hrs
# T2 sequence (whole entry): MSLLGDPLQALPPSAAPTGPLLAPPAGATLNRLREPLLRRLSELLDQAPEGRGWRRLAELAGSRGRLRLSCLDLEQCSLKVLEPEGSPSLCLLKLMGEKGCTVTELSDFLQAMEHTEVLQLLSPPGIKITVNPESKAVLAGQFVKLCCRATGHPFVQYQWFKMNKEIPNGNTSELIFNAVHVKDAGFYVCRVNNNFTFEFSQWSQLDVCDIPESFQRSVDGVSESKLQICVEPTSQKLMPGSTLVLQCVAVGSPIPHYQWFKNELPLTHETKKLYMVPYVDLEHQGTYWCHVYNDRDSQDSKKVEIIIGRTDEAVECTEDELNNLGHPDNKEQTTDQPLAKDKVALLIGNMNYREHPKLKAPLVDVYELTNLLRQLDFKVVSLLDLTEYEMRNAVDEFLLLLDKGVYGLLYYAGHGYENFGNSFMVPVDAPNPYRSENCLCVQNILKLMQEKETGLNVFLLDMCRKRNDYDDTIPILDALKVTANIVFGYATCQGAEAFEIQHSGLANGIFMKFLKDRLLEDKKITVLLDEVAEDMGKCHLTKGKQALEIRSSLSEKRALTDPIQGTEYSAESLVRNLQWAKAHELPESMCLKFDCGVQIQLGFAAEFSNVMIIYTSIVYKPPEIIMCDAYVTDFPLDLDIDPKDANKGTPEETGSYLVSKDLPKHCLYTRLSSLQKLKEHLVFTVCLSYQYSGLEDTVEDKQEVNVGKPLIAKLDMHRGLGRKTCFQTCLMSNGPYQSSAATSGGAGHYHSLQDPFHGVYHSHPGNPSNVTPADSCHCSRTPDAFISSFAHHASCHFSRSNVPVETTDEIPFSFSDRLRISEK
# Method in brief: (§2)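 Cells were grown in RPMI with 10% FBS, 2 mM glutamine and 10 mM HEPES at 37 °C, 5% CO₂. Pretreated 30 min with compound (4 and 8 μM), then 10 μM MG-132 for 2 h. 20−75 μg total protein run on SDS-PAGE, blotted to PVDF, probed for RelB, detected by HRP chemiluminescence. β-actin was the loading control.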
# [5] = biological target: T2, Mucosa-associated lymphoid tissue lymphoma translocation protein 1 (Homo sapiens); experiment: Inhibition of MALT1 in human TMD8 cells assessed as decrease in RelB substrate cleavage at 8 uM preincubated for 30 mins followed by proteosome inhibitor MG-132 addition and measured after 2 hrs by Western blot analysis; format: cell-based; details: time 2.5 hrs; method in brief: as §2
# TMD8 [6] = experiment: Induction of apoptosis in human TMD8 cells assessed as dead cells at 5 uM measured after 24 hrs by Annexin V-FITC/ Propidium iodide staining based flow cytometry (reference value: 0 %); format: functional
# TMD8 [7] = experiment: Induction of apoptosis in human TMD8 cells assessed as early apoptotic cells at 10 uM measured after 24 hrs by Annexin V-FITC/ Propidium iodide staining based flow cytometry (reference value: 6.97%); format: functional
# [8] = biological target: T1, Nuclear factor NF-kappa-B complex (Homo sapiens); experiment: Inhibition of NF-kappab signaling in human TMD8 cells assessed as reduction in phosphorylation of IkappaB-alpha at 8 uM preincubated for 30 mins followed by MG-132 addition and measured after 2 hrs by Western blot analysis; format: cell-based; details: time 2.5 hrs
# Method in brief: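 HBL1, TMD8 and OCI-LY1 cells pretreated 30 min with inhibitor (4 and 8 μM), then given 10 μM proteasome inhibitor MG-132 for 2 h. Lysates (20−75 μg protein) run on SDS-PAGE, blotted to PVDF and probed for RelB, IκBα and phospho-IκBα, with β-actin as loading control; HRP secondary, chemiluminescence detection.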
# TMD8 [9] = experiment: Induction of apoptosis in human TMD8 cells assessed as late apoptotic cells at 2 uM measured after 24 hrs by Annexin V-FITC/ Propidium iodide staining based flow cytometry (reference value: 2.19%); format: functional
# [10] = Oral bioavailability in CD-1 mouse at 10 mg/kg by LC-MS/MS analysis; format: ADME, organism-based; details: in vivo
# Method in brief: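 Male ICR (CD-1) mice (n = 9). Compound formulated in 5% DMSO + 5% Tween-80 in 90% saline and dosed 10 mg/kg po, 1 mg/kg ip or 1 mg/kg iv. Blood drawn from the jugular vein at set time points and held on ice. Plasma separated by centrifugation and stored at −80 °C before parameter derivation.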
# [11] = Antiproliferative activity against human HBL1 cells assessed as inhibition of cell growth incubated for 72 hrs by Celltiter-Glo luminescent assay; format: functional; method in brief: as §1
# OCI-Ly1 [12] = experiment: Induction of apoptosis in human OCI-Ly1 cells assessed as dead cells at 2 uM measured after 24 hrs by Annexin V-FITC/ Propidium iodide staining based flow cytometry (reference value: 0.365%); format: functional
# TMD8 [13] = experiment: Induction of apoptosis in human TMD8 cells assessed as early apoptotic cells at 2 uM measured after 24 hrs by Annexin V-FITC/ Propidium iodide staining based flow cytometry (reference value: 6.97%); format: functional
# OCI-Ly1 [14] = experiment: Induction of apoptosis in human OCI-Ly1 cells assessed as viable cells at 10 uM measured after 24 hrs by Annexin V-FITC/ Propidium iodide staining based flow cytometry (reference value: 97.8%); format: functional; details: read-out: Activity
# OCI-Ly1 [15] = experiment: Induction of apoptosis in human OCI-Ly1 cells assessed as late apoptotic cells at 2 uM measured after 24 hrs by Annexin V-FITC/ Propidium iodide staining based flow cytometry (reference value: 0.548%); format: functional
# TMD8 [16] = experiment: Induction of apoptosis in human TMD8 cells assessed as early apoptotic cells at 5 uM measured after 24 hrs by Annexin V-FITC/ Propidium iodide staining based flow cytometry (reference value: 6.97%); format: functional
# T1 sequence (P19838 whole entry, looked up): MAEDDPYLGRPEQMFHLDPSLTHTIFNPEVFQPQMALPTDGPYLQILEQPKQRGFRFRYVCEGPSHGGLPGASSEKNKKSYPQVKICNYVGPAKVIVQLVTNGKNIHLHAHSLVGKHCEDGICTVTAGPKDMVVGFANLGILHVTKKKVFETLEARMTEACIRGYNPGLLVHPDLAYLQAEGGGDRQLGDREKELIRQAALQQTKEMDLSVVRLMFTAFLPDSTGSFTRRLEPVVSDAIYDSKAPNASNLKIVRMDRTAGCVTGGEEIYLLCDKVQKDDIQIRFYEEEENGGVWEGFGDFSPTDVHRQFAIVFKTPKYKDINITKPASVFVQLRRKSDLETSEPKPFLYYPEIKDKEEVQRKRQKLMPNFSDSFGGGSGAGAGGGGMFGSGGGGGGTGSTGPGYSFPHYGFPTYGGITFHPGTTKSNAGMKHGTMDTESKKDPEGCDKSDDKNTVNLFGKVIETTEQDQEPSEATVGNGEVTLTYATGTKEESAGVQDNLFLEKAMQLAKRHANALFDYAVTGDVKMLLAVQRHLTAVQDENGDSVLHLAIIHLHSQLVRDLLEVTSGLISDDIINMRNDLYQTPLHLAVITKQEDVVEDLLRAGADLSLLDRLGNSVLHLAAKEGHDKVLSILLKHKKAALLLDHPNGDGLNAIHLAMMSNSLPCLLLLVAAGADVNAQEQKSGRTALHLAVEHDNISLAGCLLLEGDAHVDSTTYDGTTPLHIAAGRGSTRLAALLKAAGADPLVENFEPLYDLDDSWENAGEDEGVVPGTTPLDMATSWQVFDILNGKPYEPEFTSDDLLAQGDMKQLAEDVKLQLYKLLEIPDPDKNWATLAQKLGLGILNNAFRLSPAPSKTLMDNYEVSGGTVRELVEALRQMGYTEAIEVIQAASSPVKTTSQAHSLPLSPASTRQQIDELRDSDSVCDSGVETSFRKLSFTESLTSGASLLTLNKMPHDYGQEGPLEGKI
# T1 sequence (Q00653 whole entry, looked up): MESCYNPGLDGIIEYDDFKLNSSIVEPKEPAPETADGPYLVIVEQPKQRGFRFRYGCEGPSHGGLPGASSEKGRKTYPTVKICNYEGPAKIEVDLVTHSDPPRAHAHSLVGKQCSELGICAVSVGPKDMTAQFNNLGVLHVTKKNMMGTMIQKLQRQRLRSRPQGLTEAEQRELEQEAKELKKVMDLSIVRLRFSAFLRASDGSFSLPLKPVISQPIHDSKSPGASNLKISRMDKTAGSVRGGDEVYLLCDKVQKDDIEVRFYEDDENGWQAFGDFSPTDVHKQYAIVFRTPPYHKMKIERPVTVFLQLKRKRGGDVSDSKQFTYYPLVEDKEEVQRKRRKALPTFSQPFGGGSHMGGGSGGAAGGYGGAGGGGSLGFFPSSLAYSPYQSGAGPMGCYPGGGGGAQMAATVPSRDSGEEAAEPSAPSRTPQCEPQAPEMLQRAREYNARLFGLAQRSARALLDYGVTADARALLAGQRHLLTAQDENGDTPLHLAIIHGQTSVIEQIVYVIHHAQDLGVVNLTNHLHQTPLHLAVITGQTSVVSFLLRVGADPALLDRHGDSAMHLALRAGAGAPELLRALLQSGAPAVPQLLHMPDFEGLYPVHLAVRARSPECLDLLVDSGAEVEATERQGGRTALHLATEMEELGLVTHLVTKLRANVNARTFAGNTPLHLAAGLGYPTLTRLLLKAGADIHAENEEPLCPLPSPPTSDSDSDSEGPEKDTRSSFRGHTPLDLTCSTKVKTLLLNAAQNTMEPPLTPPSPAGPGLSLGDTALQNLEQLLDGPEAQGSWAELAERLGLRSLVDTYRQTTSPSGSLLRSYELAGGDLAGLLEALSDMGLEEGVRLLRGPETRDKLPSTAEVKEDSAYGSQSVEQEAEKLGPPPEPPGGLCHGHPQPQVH
# T1 sequence (Q04206 whole entry, looked up): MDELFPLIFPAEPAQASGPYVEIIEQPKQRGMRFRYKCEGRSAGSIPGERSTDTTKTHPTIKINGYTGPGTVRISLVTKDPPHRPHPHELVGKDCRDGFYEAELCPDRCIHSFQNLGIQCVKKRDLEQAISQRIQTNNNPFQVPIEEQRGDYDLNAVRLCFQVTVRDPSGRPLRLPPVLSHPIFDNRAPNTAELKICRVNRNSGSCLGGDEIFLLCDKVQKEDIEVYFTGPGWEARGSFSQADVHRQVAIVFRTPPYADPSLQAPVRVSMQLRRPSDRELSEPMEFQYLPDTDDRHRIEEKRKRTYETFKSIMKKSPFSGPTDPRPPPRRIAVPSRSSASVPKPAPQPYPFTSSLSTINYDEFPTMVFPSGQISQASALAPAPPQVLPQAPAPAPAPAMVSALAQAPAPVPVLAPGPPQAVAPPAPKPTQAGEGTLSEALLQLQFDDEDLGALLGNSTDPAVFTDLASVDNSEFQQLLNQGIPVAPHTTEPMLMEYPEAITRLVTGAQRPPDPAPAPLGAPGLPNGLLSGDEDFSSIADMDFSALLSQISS
compound,measurement,setting,value
COc1ccc(OC)c(NC(=O)c2sc(=S)n(-c3ccc(C(F)(F)F)cc3)c2NC(=O)CCl)c1,inhibition,[1],Active
same,viability at 2 µM,TMD8 [2],89.4%
same,GI50,TMD8 [3],400 nM
same,inhibition,[4],Active
same,inhibition,[5],Active
same,Activity,TMD8 [6],0.422%
same,Activity,TMD8 [7],53.1%
same,inhibition,[8],Active
same,Activity,TMD8 [9],2.54%
same,bioavailability,[10],110%
same,GI50,[11],1000 nM
same,Activity,OCI-Ly1 [12],0.011%
same,Activity,TMD8 [13],8%
same,viability at 10 µM,OCI-Ly1 [14],95.5%
same,Activity,OCI-Ly1 [15],0.688%
same,Activity,TMD8 [16],58.9%
